Laboratory results from ChEMBL document CHEMBL1134015 (Bioorg Med Chem Lett, 2001).

Tests used:
[1] = biological target: GABA-A receptor; anion channel; test: Inhibition of [35S]TBPS binding to Gamma-aminobutyric acid A receptor of rat brain membranes; format: cell membranes, Membrane
[2] = tested on: Mus musculus; test: In vivo anaesthetic activity after intravenous administration in MF-1 mice was determined by loss of righting reflex using probit analysis; format: functional
[3] = species: Rattus norvegicus; test: Maximum BSR reached in male Wistar rats; format: functional
[4] = species: Rattus norvegicus; test: Time required to gain the righting reflex in male Wistar rats; format: functional, organism-based
[5] = species: Rattus norvegicus; test: Time taken to reach the maximum BSR in male Wistar rats; format: functional
[6] = species: Rattus norvegicus; test: Time taken for 50% decrease in the BSR in male Wistar rats; format: functional
[7] = species: Rattus norvegicus; test: Time to the first 0.25 s burst suppression epoch(onset of anaesthesa) in male Wistar rats; format: functional
[8] = species: Rattus norvegicus; test: Burst suppression ratio (BSR) profile in male Wistar rats; format: functional
How it was run: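 Male Wistar rats (218–420 g), with extradural electrodes implanted and at least 7 days recovery, lightly hand-restrained. IV injection over 10 s into a tail vein by computer-controlled infusion pump. […] BSR extracted from EEG. Read-outs: onset (first 0.25 s burst-suppression epoch), time to max BSR, time to 50% BSR decrease, time to regain righting reflex. Mean and SEM.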

[9] = tested on: Mus musculus; test: In vivo anaesthetic activity after intravenous administration in MF-1 mice was determined by loss of righting reflex using probit analysis; Convulsant; format: functional, organism-based
[10] = tested on: GABA-A receptor; anion channel; test: Inhibition of [35S]TBPS binding to Gamma-aminobutyric acid A (GABA-A) receptor of rat whole brain membranes (inactive); format: cell membranes
How it was run: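 Rat whole-brain membranes. Inhibition of [35S]TBPS radioligand binding at the GABA-A receptor. […] Means of three experiments.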

Compound | IC50 [1] [µM] | HD50 [2] [µM/kg] | other results
CC(=O)Nc1c(C(C)C)cc(CN2CCOCC2)cc1C(C)C | > 10 | >282 | –
CC(C)c1cccc(C(C)C)c1O [PROPOFOL] | – | 68 | Max BSR [3]: 55%; Recovery time [4]: 5.2 min; Time to max. BSR [5]: 30 s; Offset time [6]: 1.4 min; Onset time [7]: 13.2 s
CNc1c(C(C)C)cc(CN2CCOCC2)cc1C(C)C | > 100 | 51 | –
CC(C)c1cc(C(=O)CN2CCSCC2)cc(C(C)C)c1O | > 10 | 68.5 | –
CC(C)c1cc(CN2CCSCC2)cc(C(C)C)c1N | > 100 | 22.9 | –
CC(=O)N1CCN(Cc2cc(C(C)C)c(O)c(C(C)C)c2)CC1 | > 100 | 38.8 | –
CC(C)c1cc(CN2CCOCC2)cc(C(C)C)c1O | > 100 | 32 | BSR [8]: 51 µM/kg; Max BSR [3]: 54.9%; Recovery time [4]: 3.8 min; Time to max. BSR [5]: 40 s; Offset time [6]: 1.7 min; Onset time [7]: 16.2 s
CC(C)c1cc(CCN2CCOCC2)cc(C(C)C)c1O | > 100 | 35.8 | –
CC(C)c1cc(CN2CCOCC2)cc(C(C)C)c1 | > 30 | – | HD50 [9]: Convulsant
CC(C)c1cc(CN2CCSCC2)cc(C(C)C)c1O | 27.6 | 25.5 | –
CCOC(=O)C1CCN(Cc2cc(C(C)C)c(O)c(C(C)C)c2)CC1 | 31 | 19 | –
CC(C)c1cc(CN2CCOCC2)cc(C(C)C)c1N(C)C | > 30 | 83 | –
CCOC(=O)C1CCN(Cc2cc(C(C)C)c(N)c(C(C)C)c2)CC1 | – | 14.4 | IC50 [10]: Not Active
CC(C)c1cc(CN2CCOCC2)cc(C(C)C)c1N | > 100 | 36.5 | –
CC(C)c1cc(CN(C)Cc2ccccc2)cc(C(C)C)c1O | > 10 | 25.1 | –
